Measured values from ChEMBL document CHEMBL3608222, “Discovery and structure-guided optimization of tert-butyl 6-(phenoxymethyl)-3-(trifluoromethyl)benzoates as liver X receptor agonists” (Bioorg Med Chem Lett, 2015).
Active and inactive are the calls of the source. The rule behind the calls is not given here.

Columns and labels:
[1] = target: Retinoic acid receptor RXR-alpha/oxysterols receptor LXR-beta (Homo sapiens, UniProt P55055); test: Binding affinity to His-LXRbeta/FLAG-RXRalpha (unknown origin) by FITC-labeled T0901317 based fluorescence polarization assay; format: protein-complex assay
Sequence of Retinoic acid receptor RXR-alpha/oxysterols receptor LXR-beta (P19793 whole entry, one chain of several): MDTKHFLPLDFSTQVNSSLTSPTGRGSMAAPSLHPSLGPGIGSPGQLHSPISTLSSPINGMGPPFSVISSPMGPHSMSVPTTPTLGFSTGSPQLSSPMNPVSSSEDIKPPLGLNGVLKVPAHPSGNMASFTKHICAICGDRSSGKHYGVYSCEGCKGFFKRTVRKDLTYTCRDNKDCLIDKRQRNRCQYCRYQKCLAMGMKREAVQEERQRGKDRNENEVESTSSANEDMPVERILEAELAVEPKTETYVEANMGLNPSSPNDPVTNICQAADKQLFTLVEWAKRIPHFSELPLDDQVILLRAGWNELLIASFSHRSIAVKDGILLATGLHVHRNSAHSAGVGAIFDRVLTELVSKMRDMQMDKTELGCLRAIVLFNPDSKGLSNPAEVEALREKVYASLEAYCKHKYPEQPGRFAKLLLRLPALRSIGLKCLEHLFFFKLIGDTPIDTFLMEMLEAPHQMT

[2] = target: T1, Oxysterols receptor LXR-alpha (Homo sapiens, UniProt Q13133); test: Agonist activity at human LXRalpha expressed in African green monkey kidney CV1 cells co-expressing pTAL-LXRE including LXR response element incubated for 20 hrs by luciferase reporter gene assay; format: cell-based, CV-1
T1 sequence (Q13133 whole entry): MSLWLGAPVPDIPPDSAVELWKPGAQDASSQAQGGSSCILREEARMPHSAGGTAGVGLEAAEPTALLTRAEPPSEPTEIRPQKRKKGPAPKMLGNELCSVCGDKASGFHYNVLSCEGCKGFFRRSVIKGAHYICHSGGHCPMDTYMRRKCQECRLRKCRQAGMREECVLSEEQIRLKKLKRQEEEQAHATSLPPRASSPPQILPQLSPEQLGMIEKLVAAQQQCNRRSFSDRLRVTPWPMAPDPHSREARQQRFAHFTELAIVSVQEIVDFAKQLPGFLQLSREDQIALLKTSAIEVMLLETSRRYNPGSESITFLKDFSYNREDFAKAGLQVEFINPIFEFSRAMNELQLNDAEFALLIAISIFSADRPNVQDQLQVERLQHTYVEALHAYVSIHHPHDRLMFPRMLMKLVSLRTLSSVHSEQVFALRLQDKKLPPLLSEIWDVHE

Cynomolgus monkey [3] = test: Increase in ABCA1 mRNA expression in cynomolgus monkey blood at 0.1 to 10 mg/kg, po dosed daily for 14 days measured on day 1; format: functional, organism-based; settings: Macaca fascicularis
How it was run: (§1)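 Cynomolgus monkeys dosed daily by oral gavage at 0, 0.1, 0.3, 1, 3 or 10 mg/kg for 14 days, n = 6/group. Blood ABCA1 mRNA was measured on Day 1 and Day 14; plasma triglyceride was measured after single and repeated dosing. Mean + SE.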

Cynomolgus monkey [4] = test: Increase in ABCA1 mRNA expression in cynomolgus monkey blood at 0.1 to 10 mg/kg, po dosed daily for 14 days measured on day 14; format: functional, organism-based; settings: Macaca fascicularis; how it was run: as §1
[5] = Cmax in mouse at 10 mg/kg, po; format: ADME, organism-based; parameters: dose 10 mg/kg, route oral; settings: in vivo
How it was run: (§2)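 Mice given a single oral dose of 10 mg/kg. Plasma concentration measured in µg/ml as Cmax and at 6 h.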

Mus musculus [6] = test: Effect on FAS mRNA expression in C57Bl/6 mouse liver at 1 mg/kg, po dosed daily for 7 days; format: functional, organism-based
How it was run: (§3)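 C57Bl/6 mice dosed daily by oral gavage at 1 mg/kg for 7 days, n = 5/group. Liver FAS and SCD-1 mRNA and plasma TG were then measured. Groups compared with vehicle by Dunnett's test, p <0.05.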

Mus musculus [7] = test: Effect on SCD1 mRNA expression in C57Bl/6 mouse liver at 1 mg/kg, po dosed daily for 7 days; format: functional, organism-based; how it was run: as §3
Cynomolgus monkey [8] = test: Toxicity in cynomolgus monkey assessed as effect on plasma triglyceride levels at 0.1 to 10 mg/kg, po administered as single dose; format: organism-based, Macaca fascicularis; settings: in vivo; how it was run: as §1
[9] = Plasma concentration in mouse at 10 mg/kg, po measured at 6 hrs; format: ADME, organism-based; how it was run: as §2
RAW264.7 [10] = test: […] of cholesterol efflux in mouse RAW264.7 cells at 0.1 using [4-14C]-cholesterol incubated for 24 hrs by scintillation counting method relative to T0901317; format: functional
How it was run: (§4)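 RAW264.7 cells were labeled 2 days with 0.2 µCi/ml [4-14C]-cholesterol in DMEM/1% FBS and washed with 0.2% BSA/PBS. Medium with or without 10 µg/ml apoAI was added, with compound (final 0.01–1 µM) or DMSO, for about 24 h. Medium and cell radioactivity were counted. ApoAI-dependent efflux % = efflux(+apoAI) minus mean efflux(−apoAI); % efficacy is given at the stated concentration.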

Cynomolgus monkey [11] = test: Toxicity in cynomolgus monkey assessed as effect on plasma triglyceride levels at 0.1 to 10 mg/kg, po dosed daily for 14 days; format: organism-based, Macaca fascicularis; settings: in vivo, 336 h; how it was run: as §1
[12] = target: T2, Oxysterols receptor LXR-beta (Homo sapiens) (UniProt P55055); test: Agonist activity at human LXRbeta expressed in African green monkey kidney CV1 cells co-expressing pTAL-LXRE including LXR response element incubated for 20 hrs by luciferase reporter gene assay relative to T0901317; format: cell-based; settings: CV-1
T2 sequence (whole entry): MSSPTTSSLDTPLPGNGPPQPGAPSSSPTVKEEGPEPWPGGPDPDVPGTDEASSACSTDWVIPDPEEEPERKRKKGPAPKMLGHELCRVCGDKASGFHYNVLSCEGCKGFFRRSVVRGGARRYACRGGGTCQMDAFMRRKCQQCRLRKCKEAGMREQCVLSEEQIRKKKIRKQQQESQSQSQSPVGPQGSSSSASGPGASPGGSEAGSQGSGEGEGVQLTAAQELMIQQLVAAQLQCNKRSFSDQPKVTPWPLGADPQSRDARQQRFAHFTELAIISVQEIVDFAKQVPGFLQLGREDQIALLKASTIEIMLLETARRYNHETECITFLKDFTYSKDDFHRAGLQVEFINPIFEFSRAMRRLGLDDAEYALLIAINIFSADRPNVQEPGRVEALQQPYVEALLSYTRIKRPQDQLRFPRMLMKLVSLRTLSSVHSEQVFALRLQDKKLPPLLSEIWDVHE
How it was run: (§5)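 CV-1 cells grown in DMEM with 10% charcoal/dextran-treated FBS at 37 °C, seeded 20 h before transfection. Cells were lipofected with pcDNA-hLXRa or pcDNA-hLXRb plus the pTAL-LXRE luciferase reporter. After 3 h, medium was added, then compound in DMSO. Incubation about 20 h before luciferase luminescence read-out.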

Mus musculus [13] = test: Toxicity in C57Bl/6 mouse assessed as effect on plasma triglyceride levels at 1 mg/kg, po dosed daily for 7 days; format: organism-based; settings: in vivo, 168 h; how it was run: as §3
[14] = target: T3, Oxysterols receptor LXR-beta (Homo sapiens, UniProt P55055); test: Agonist activity at human LXRbeta expressed in African green monkey kidney CV1 cells co-expressing pTAL-LXRE including LXR response element incubated for 20 hrs by luciferase reporter gene assay; format: cell-based, CV-1; how it was run: as §5
T3 sequence (P55055 whole entry): T2 sequence (whole entry)

RAW264.7 [15] = test: […] of cholesterol efflux in mouse RAW264.7 cells at 1 uM using [4-14C]-cholesterol incubated for 24 hrs by scintillation counting method relative to T0901317; format: functional; how it was run: as §4
[16] = target: T4, Oxysterols receptor LXR-alpha (Homo sapiens) (UniProt Q13133); test: Agonist activity at human LXRalpha expressed in African green monkey kidney CV1 cells co-expressing pTAL-LXRE including LXR response element incubated for 20 hrs by luciferase reporter gene assay relative to T0901317; format: cell-based; settings: CV-1; how it was run: as §5
T4 sequence (whole entry): T1 sequence (Q13133 whole entry)

[17] = target: Retinoic acid receptor RXR-alpha/oxysterols receptor LXR-alpha (Homo sapiens, UniProt Q13133); test: Binding affinity to His-LXRalpha/FLAG-RXRalpha (unknown origin) by FITC-labeled T0901317 based fluorescence polarization assay; format: protein-complex assay
Sequence of Retinoic acid receptor RXR-alpha/oxysterols receptor LXR-alpha (P19793 whole entry, one chain of several): as the sequence (P19793 whole entry, one chain of several) above

For `CC(C)(C)OC(=O)c1cc(C(F)(F)F)ccc1COc1ccc(CCCCC(=O)O)cc1`, the Ki [1] was 630 nM.

With `CC(C)(C)OC(=O)c1c(COc2ccc(-c3ccc(CC(=O)O)cc3)cc2)ccc(C(F)(F)F)c1O` the EC50 [2] was 510 nM, the Activity (Cynomolgus monkey [3]) was “Dose-dependent effect” and the Activity (Cynomolgus monkey [4]) was “Dose-dependent effect”. The Cmax [5] was 8900 ng/mL, the Activity (Mus musculus [6]) was “inactive” and the Activity (Mus musculus [7]) was “inactive”. For the same compound, the Activity (Cynomolgus monkey [8]) was “Non-toxic”, the concentration at 6 h [9] was 5300 ng/mL and the Efficacy (RAW264.7 [10]) was 57%. For the same compound, the Activity (Cynomolgus monkey [11]) was “Non-toxic”, the Efficacy [12] was 51% and the Activity (Mus musculus [13]) was “Non-toxic”. For the same compound, the EC50 [14] was 160 nM, the Efficacy (RAW264.7 [15]) was 69% and the Efficacy [16] was 79%.

In the case of `CC(=O)N(C)c1ccc(OCc2ccc(C(F)(F)F)cc2C(=O)OC(C)(C)C)cc1`, the EC50 [2] is reported as 310 nM, the Cmax [5] is reported as 1700 ng/mL and the Ki [17] is reported as 870 nM. It also gave a concentration at 6 h [9] of 1000 ng/mL, an Efficacy [12] of 28% and a Ki [1] of 180 nM. It also gave an EC50 [14] of 210 nM and an Efficacy [16] of 27%.

`CC(C)(C)OC(=O)c1cc(C(F)(F)F)ccc1COc1ccc(CCCCCC(=O)O)cc1` showed a Ki [17] of 8600 nM and a Ki [1] of 1200 nM.

`CC(C)(C)OC(=O)c1cc(C(F)(F)F)ccc1COc1ccc(-c2cccc(CC(=O)O)c2)cc1` showed a Ki [17] of 5100 nM and a Ki [1] of 360 nM.

In the case of `CC(C)(C)OC(=O)c1c(COc2ccc(-c3cccc(CC(=O)O)c3)cc2)ccc(C(F)(F)F)c1O`, the EC50 [2] is reported as 1300 nM, the Efficacy (RAW264.7 [10]) is reported as 3% and the Efficacy [12] is reported as 27%. It also gave an EC50 [14] of 530 nM, an Efficacy (RAW264.7 [15]) of 58% and an Efficacy [16] of 39%.

`CC(=O)N(C)c1ccc(OCc2ccc(C(F)(F)F)c(O)c2C(=O)OC(C)(C)C)cc1` showed an EC50 [2] of 280 nM, a Cmax [5] of 1000 ng/mL and a Ki [17] of 270 nM. For the same compound, the concentration at 6 h [9] was 670 ng/mL, the Efficacy [12] was 76% and the Ki [1] was 170 nM. The EC50 [14] was 260 nM and the Efficacy [16] was 89%.

`CC(C)(C)OC(=O)c1cc(C(F)(F)F)ccc1COc1ccc(-c2cccc(C(=O)O)c2)cc1` gave a Ki [17] of 6300 nM and a Ki [1] of 3400 nM.

Work on `CN(C(=O)CCC(=O)O)c1ccc(OCc2ccc(C(F)(F)F)cc2C(=O)OC(C)(C)C)cc1` yielded a Ki [17] of 4000 nM and a Ki [1] of 660 nM.

`CC(C)(C)OC(=O)c1cc(C(F)(F)F)ccc1COc1ccc(-c2ccc(CC(=O)O)cc2)cc1` showed a Ki [17] of 1000 nM and a Ki [1] of 260 nM.

For `CC(C)(C)OC(=O)c1cc(C(F)(F)F)ccc1COc1ccc(CCCC(=O)O)cc1`, the Ki [1] was 4900 nM.

Compound `CC(C)(C)OC(=O)c1cc(C(F)(F)F)ccc1COc1ccc(-c2ccc(C(=O)O)cc2)cc1` has a Ki [17] of over 10000 nM and a Ki [1] of over 10000 nM.
